From ChEMBL document CHEMBL1221292, “Design, synthesis, and evaluation of quinazoline T cell proliferation inhibitors” (Bioorg Med Chem, 2010)
Values belong to the compound of their own block, whether it stands above or below them. Calls of active or inactive are those of the source. The rule behind the calls is not given here.

How the values were obtained:
PBMC [1] = assay: Antiproliferative activity against ConA-stimulated human PBMC after 72 hrs by BrdU incorporation assay; format: functional, cell-based
Outline: (§1)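 Cells grown in RPMI at 37 °C, 5% CO2, then serum-starved 12 h. PBMC stimulated with ConA 10 µg/mL; Jurkat need no stimulation. 1 × 10^5 cells cultured 3 days with or without inhibitor, duplicate wells. Labelled with 10 µM BrdU, DNA denatured, anti-BrdU-POD added, colorimetric TMB read-out; IC50 derived.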

Jurkat [2] = assay: Antiproliferative activity against human Jurkat cells after 72 hrs by BrdU incorporation assay; format: functional, cell-based; outline: as §1
Splenocyte [3] = assay: Inhibition of irradiated BALB/c mouse splenocyte-stimulated IL2 secretion in 2C mouse splenocyte after 72 hrs by mixed lymphocyte reaction; format: functional, cell-based
Outline: (§2)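 MLR: splenocytes from 2c mice stimulated by irradiated BALB/c splenocytes in the presence of compound at the specified concentrations, 96-well cultures up to 72 h. Supernatants collected at 24, 48 and 72 h; IL-2 measured by ELISA at 450 nm.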

PBMC [4] = assay: Antiproliferative activity against CD3+ expressing human PBMC after 72 hrs by BrdU incorporation assay; format: functional, cell-based
Outline: (§3)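 PBMC isolated from healthy donor blood on Ficoll. CD3+ T cells purified with anti-CD3 (autoMACS), identity confirmed as CD3+ by flow cytometry; CD3-depleted PBMC also kept. Stimulation: ConA (10 µg/mL), ODN2006 (0.5 µg/mL) or LPS (50 µg/mL); depleted PBMC got ODN2006 or LPS. Cultured 72 h with inhibitor. Read-out was BrdU uptake, normalized to maximal proliferation without inhibitor.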

PBMC [5] = assay: Antiproliferative activity against ODN2006-stimulated human PBMC after 72 hrs by BrdU incorporation assay; format: functional, cell-based; outline: as §3
PBMC [6] = assay: Inhibition of anti-TCR/PMA-stimulated IL2 production in human PBMC cells […] after 12 hrs by ELISA; format: functional, cell-based
Outline: (§4)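 Jurkat or PBMC treated 12 h with 1 µM, 0.5 µM or no inhibitor. 1 × 10^6 cells were then stimulated 12 h with plate-bound anti-TCR C305 (1:500) alone, or with anti-CD28 (1:100) and/or PMA (50 ng/ml); ionomycin 1 µM was also used. Cells spun out at 130g. Supernatant IL-2 measured by ELISA, absorbance 450 nm.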

PC-3 [7] = assay: Antiproliferative activity against non-stimulated human PC3 after 72 hrs by BrdU incorporation assay; format: functional, cell-based; conditions: PC-3, 72 h
HEK293 [8] = assay: Antiproliferative activity against FCS-stimulated human HEK293 cells after 72 hrs by BrdU incorporation assay; format: functional, cell-based; conditions: HEK293, 72 h
Outline: (§5)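 Non-hematopoietic lines grown in DMEM, serum-starved 12 h, then stimulated: 10% FCS (HEK293, A375), PDGF 30 ng/mL (NIH 3T3), EGF 30 ng/mL (MDA-MB-231). 1 × 10^5 cells cultured 3 days over increasing inhibitor concentrations, duplicate wells. Proliferation by 10 µM BrdU labelling with colorimetric anti-BrdU-POD ELISA (TMB).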

PBMC [9] = assay: Inhibition of anti-TCR-stimulated IL2 production in human PBMC cells […] after 12 hrs by ELISA; format: functional, cell-based; outline: as §4
PBMC [10] = assay: Cell cycle arrest in human PBMC assessed as accumulation at G2 phase by flow cytometry; format: functional
Outline: (§6)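 PBMC treated with inhibitor 12 and 24 h, then pelleted, PBS-washed and fixed in cold 70% ethanol for at least 12 h. RNase A added for 30 min in the dark, then propidium iodide; DNA content analysed by FACS for G2 and sub-G1 fractions.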

Jurkat [11] = assay: Inhibition of TCR-mediated SLP76 phosphorylation in human Jurkat cells after 16 hrs by Western blotting; format: cell-based
Outline: (§7)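 Jurkat treated 16 h with inhibitor, then stimulated 1 min at 37 °C with C305 (1:500) or mock PBS. Cells lysed at 2 × 10^7 cells/mL in NP-40 buffer with phosphatase and protease inhibitors. SLP-76 immunoprecipitated; pTyr detected by Western blot with 4G-10. For ZAP-70 activity, ZAP-70 IP was incubated with recombinant His-SLP-76 and 5 µM ATP for 15 min at 30 °C, then blotted for pTyr.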

NIH3T3 [12] = assay: Antiproliferative activity against non-stimulated mouse NIH/3T3 cells after 72 hrs by BrdU incorporation assay; format: functional, cell-based; conditions: NIH3T3, 72 h
PBMC [13] = assay: Antiproliferative activity against CD3 deficient human PBMC after 72 hrs by BrdU incorporation assay; format: functional, cell-based; outline: as §3
NIH3T3 [14] = assay: Antiproliferative activity against PDGF-stimulated mouse NIH/3T3 cells after 72 hrs by BrdU incorporation assay; format: functional, cell-based; conditions: NIH3T3, 72 h; outline: as §5
MDA-MB-231 [15] = assay: Antiproliferative activity against stimulated human MDA-MB-231 cells after 72 hrs by BrdU incorporation assay; format: functional, cell-based; conditions: MDA-MB-231, 72 h; outline: as §5
HEK293 [16] = assay: Antiproliferative activity against non-stimulated human HEK293 cells after 72 hrs by BrdU incorporation assay; format: functional, cell-based; conditions: HEK293, 72 h
MDA-MB-231 [17] = assay: Antiproliferative activity against non-stimulated human MDA-MB-231 cells after 72 hrs by BrdU incorporation assay; format: functional, cell-based; conditions: MDA-MB-231, 72 h
PBMC [18] = assay: Antiproliferative activity against non-stimulated human PBMC after 72 hrs by BrdU incorporation assay; format: cell-based
A-375 [19] = assay: Antiproliferative activity against non-stimulated human A375 cells after 72 hrs by BrdU incorporation assay; format: functional, cell-based; conditions: A-375, 72 h
Jurkat [20] = assay: Antiproliferative activity against ConA-stimulated human Jurkat after 72 hrs by BrdU incorporation assay; format: functional, cell-based
A-375 [21] = assay: Antiproliferative activity against FCS-stimulated human A375 cells after 72 hrs by BrdU incorporation assay; format: functional, cell-based; conditions: A-375, 72 h; outline: as §5
[22] = Antiproliferative activity against stimulated human keratinocytes after 72 hrs by BrdU incorporation assay; format: functional, cell-based; conditions: Keratinocyte
PBMC [23] = assay: Antiproliferative activity against LPS-stimulated human PBMC after 72 hrs by BrdU incorporation assay; format: functional, cell-based; outline: as §3
Jurkat [24] = assay: Inhibition of TCR-mediated Zap70 phosphorylation in human Jurkat cells after 16 hrs by Western blotting; format: cell-based; outline: as §7
PC-3 [25] = assay: Antiproliferative activity against stimulated human PC3 after 72 hrs by BrdU incorporation assay; format: functional, cell-based; conditions: PC-3, 72 h
Jurkat [26] = assay: Inhibition of anti-TCR-stimulated IL2 production in human Jurkat cells […] by ELISA; format: functional, cell-based; outline: as §4
Splenocyte [27] = assay: Inhibition of irradiated BALB/c mouse splenocyte-stimulated IL2 secretion in 2C mouse splenocyte at 1 uM after 24 hrs by mixed lymphocyte reaction; format: functional, cell-based; outline: as §2
Jurkat [28] = assay: Inhibition of PMA/anti-CD28-stimulated IL2 production in human Jurkat cells […] after 12 hrs by ELISA; format: functional, cell-based; outline: as §4
Jurkat [29] = assay: Inhibition of anti-TCR/antiCD28-stimulated IL2 production in human Jurkat cells […] after 12 hrs by ELISA; format: functional, cell-based; outline: as §4
PBMC [30] = assay: Cell cycle arrest in human PBMC assessed as accumulation at subG1 phase by flow cytometry; format: functional; outline: as §6
PBMC [31] = assay: Inhibition of PMA/anti-CD28-stimulated IL2 production in human PBMC cells up to 5 uM after 12 hrs by ELISA; format: functional, cell-based; outline: as §4
Jurkat [32] = assay: Antiproliferative activity against non-stimulated human Jurkat cells after 72 hrs by BrdU incorporation assay; format: functional, cell-based; outline: as §1

IC50 (Jurkat [2]): 850 nM
SMILES: Cc1ccc(Nc2nc(-c3cc(O)c(O)c(O)c3)nc3ccccc23)cc1
IC50 (PBMC [1]): 850 nM | inhibition (Splenocyte [3]): Active

IC50 (Jurkat [2]): 600 nM
SMILES: Oc1cc(-c2nc(NCc3ccc(F)c(F)c3)c3ccccc3n2)cc(O)c1O
IC50 (PBMC [1]): 280 nM

IC50 (Jurkat [2]): 690 nM
SMILES: Oc1cc(-c2nc(Nc3ccc4cn[nH]c4c3)c3ccccc3n2)cc(O)c1O
IC50 (PBMC [1]): 500 nM

IC50 (Jurkat [2]): 1100 nM
SMILES: COc1ccc(CNc2nc(-c3cc(OC)c(OC)c(OC)c3)nc3ccccc23)cc1
IC50 (PBMC [1]): 500 nM

IC50 (Jurkat [2]): 850 nM
SMILES: CCCCCCCCOc1ccc(Nc2nc(-c3cc(OC)c(OC)c(OC)c3)nc3ccccc23)cc1
IC50 (PBMC [1]): 2400 nM

IC50 (Jurkat [2]): 730 nM
SMILES: COc1cc(-c2nc(NCc3ccc(Cl)c(Cl)c3)c3ccccc3n2)cc(OC)c1OC
IC50 (PBMC [1]): 300 nM

IC50 (Jurkat [2]): 4250 nM
SMILES: Oc1cc(-c2nc(Nc3ccc(Cl)cc3)c3ccccc3n2)cc(O)c1O
IC50 (PBMC [1]): 550 nM

IC50 (Jurkat [2]): 600 nM
SMILES: COc1cc(-c2nc(Nc3ccc4c(c3)OCO4)c3ccccc3n2)cc(OC)c1OC
IC50 (PBMC [1]): 380 nM

IC50 (Jurkat [2]): 670 nM
SMILES: Nc1ccc(CNc2nc(-c3cc(O)c(O)c(O)c3)nc3ccccc23)cc1
IC50 (PBMC [1]): 570 nM

IC50 (Jurkat [2]): 180 nM
SMILES: COc1cc(-c2nc(Nc3ccc(OC(F)(F)F)cc3)c3ccccc3n2)cc(OC)c1OC
IC50 (PBMC [1]): 400 nM

IC50 (Jurkat [2]): 550 nM
SMILES: COc1ccc(Nc2nc(-c3cc(O)c(O)c(O)c3)nc3ccccc23)cc1
IC50 (PBMC [1]): 500 nM

IC50 (PC-3 [7]): 10000 nM | IC50 (MDA-MB-231 [15]): > 10000 nM | IC50 (MDA-MB-231 [17]): > 10000 nM | IC50 (A-375 [19]): 800 nM | IC50 (Jurkat [20]): 100 nM | IC50 (A-375 [21]): > 10000 nM | IC50 (PC-3 [25]): > 10000 nM | IC50 (Jurkat [2]): 29 nM | IC50 (Jurkat [32]): 50 nM
SMILES: COc1cc(-c2nc(Nc3ccc(C)cc3)c3ccccc3n2)cc(OC)c1OC
IC50 (PBMC [1]): 70 nM | IC50 (PBMC [4]): 100 nM | IC50 (PBMC [5]): 500 nM | inhibition (PBMC [6]): inactive | IC50 (HEK293 [8]): 10000 nM | inhibition (PBMC [9]): inactive | Activity (PBMC [10]): 50% | inhibition (Jurkat [11]): Dose-dependent effect | IC50 (NIH3T3 [12]): 3000 nM | Activity (PBMC [13]): Active | IC50 (NIH3T3 [14]): 7000 nM | IC50 (HEK293 [16]): 10000 nM | IC50 (PBMC [18]): 50 nM | IC50 [22]: > 10000 nM | IC50 (PBMC [23]): 500 nM | inhibition (Jurkat [24]): Dose-dependent effect | inhibition (Jurkat [26]): inactive | inhibition (Splenocyte [27]): inactive | inhibition (Jurkat [28]): inactive | inhibition (Jurkat [29]): inactive | Activity (PBMC [30]): 9.5% | inhibition (Splenocyte [3]): inactive | inhibition (PBMC [31]): inactive

IC50 (Jurkat [2]): 1100 nM
SMILES: COc1ccc(Nc2nc(-c3cc(OC)c(OC)c(OC)c3)nc3ccccc23)cc1
IC50 (PBMC [1]): 500 nM

IC50 (Jurkat [2]): 730 nM
SMILES: COc1cc(-c2nc(NCc3ccc(F)c(F)c3)c3ccccc3n2)cc(OC)c1OC
IC50 (PBMC [1]): 200 nM

IC50 (Jurkat [2]): 3640 nM
SMILES: Oc1cc(-c2nc(NCc3ccc(Cl)c(Cl)c3)c3ccccc3n2)cc(O)c1O
IC50 (PBMC [1]): 2600 nM

IC50 (Jurkat [2]): 950 nM
SMILES: Oc1cc(-c2nc(NCc3ccccc3)c3ccccc3n2)cc(O)c1O
IC50 (PBMC [1]): 7000 nM

IC50 (Jurkat [2]): 230 nM
SMILES: COc1cc(-c2nc(Nc3ccc(O)cc3)c3ccccc3n2)cc(OC)c1OC
IC50 (PBMC [1]): 300 nM
